Measurements: ChEMBL document CHEMBL5230170, “Pyridine based dual binding site aromatase (CYP19A1) inhibitors” (RSC Med Chem, 2023)
Activity calls are given as the source filed them. The rule behind the calls is not given here.

Experiments:
MCF7 = experiment: Cytotoxicity against human MCF7 cells assessed as reduction in cell growth at 1 uM incubated for 48 hrs by BrdU cell proliferation assay; type: functional, cell-based
In short: (§1)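 48 h exposure to 1 μM, with DMSO vehicle (≤0.01%) and doxorubicin (1 μM) controls, then BrdU added for 2 h at 37 °C before fixation, DNA denaturation and colorimetric immunoassay of BrdU incorporation. Plating was 8 × 10^3 cells/well for MCF-10A and 5 × 10^3 cells/well for MDA-MB-231. Technical replicates were n = 6 for MDA-MB-231 and n = 5 for MCF-7 and MCF-10A; one-way ANOVA with Tukey's test.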

MCF-10A = experiment: Cytotoxicity against human MCF-10A cells assessed as reduction in cell growth at 1 uM incubated for 48 hrs by BrdU cell proliferation assay; type: toxicity, cell-based; in short: as §1
MDA-MB-231 = experiment: Cytotoxicity against human MDA-MB-231 cells assessed as reduction in cell growth at 1 uM incubated for 48 hrs by BrdU cell proliferation assay; type: functional, cell-based; in short: as §1
Homo sapiens [1] = organism: Homo sapiens; experiment: Selectivity index, ratio of IC50 for inhibition of CYP2D6 in human liver microsomes to IC50 for inhibition of CYP19A1 in human JEG-3 cells; type: cell-based
In short: (§2)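 The CYP isoform IC50 was measured in human liver microsomes with an isoform-specific probe substrate. […] Tritiated water was charcoal-cleared and counted, then normalised to BCA protein, in triplicate. The index is the ratio of the isoform IC50 to the CYP19A1 IC50.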

Homo sapiens [2] = organism: Homo sapiens; experiment: Selectivity index, ratio of IC50 for inhibition of CYP1A2 in human liver microsomes to IC50 for inhibition of CYP19A1 in human JEG-3 cells; type: cell-based; in short: as §2

Q: What does the source list for `CCC#CCOc1ccc2cc(C(O)(c3ccc(Br)cc3)c3cccnc3)oc2c1` (centres undefined)?
A: Activity (MCF7): inactive; Activity (MCF-10A): Not Active; Activity (MDA-MB-231): inactive

Q: Which Activity (MCF7) does the source give for `COc1cccc2c1C(=O)c1c(O)c3c(c(O)c1C2=O)C[C@@](O)(C(=O)CO)C[C@@H]3O[C@H]1C[C@H](N)[C@H](O)[C@H](C)O1` [DOXORUBICIN] here?
A: Its Activity is “inactive”.

Q: And the Activity (MCF-10A)?
A: Its Activity is “Not Active”.

Q: And the Activity (MDA-MB-231)?
A: The Activity was “inactive”.

Q: Which Activity (MCF7) does the source give for `COc1ccc2cc(C(O)(c3cccnc3)c3ccc(Cl)cc3Cl)oc2c1` (centres undefined) here?
A: The Activity was “inactive”.

Q: And the Activity (MCF-10A)?
A: Its Activity is “Non-Toxic”.

Q: What about the Activity (MDA-MB-231) of the same compound?
A: The Activity was “inactive”.

Q: Which results are given for `CCC#CCOc1ccc2cc(C(O)(c3ccc(Cl)cc3)c3cccnc3)oc2c1` (centres undefined)?
A: Activity (MCF7): inactive; Activity (MCF-10A): Not Active; Activity (MDA-MB-231): inactive

Q: How did the Activity (MCF7) turn out when `COc1ccc2cc(C(O)(c3ccc(Br)cc3)c3cccnc3)oc2c1` (centres undefined) was run?
A: Its Activity is “inactive”.

Q: And the Activity (MCF-10A)?
A: Its Activity is “Non-Toxic”.

Q: What about the Activity (MDA-MB-231) of the same compound?
A: The Activity was “inactive”.

Q: With `COc1ccc2cc(C(O)(c3ccc(Cl)cc3)c3cccnc3)oc2c1` (centres undefined) as the compound, how does the Activity (MCF7) read?
A: The Activity was “inactive”.

Q: And the Activity (MCF-10A)?
A: Its Activity is “Non-Toxic”.

Q: What about the Activity (MDA-MB-231) of the same compound?
A: The Activity was “inactive”.

Q: `COc1ccc2cc(C(O)(c3ccc(F)cc3)c3cccnc3)oc2c1` (centres undefined) was tested. Which Activity (MCF7) did it give?
A: The Activity was “inactive”.

Q: And the Activity (MCF-10A)?
A: The Activity was “Non-Toxic”.

Q: And the Activity (MDA-MB-231)?
A: The Activity was “inactive”.

Q: For `CC#CCOc1ccc2cc(C(O)(c3ccc(Cl)cc3)c3cccnc3)oc2c1` (centres undefined), which Activity (MCF7) is on record?
A: The Activity was “inactive”.

Q: And the Activity (MCF-10A)?
A: The Activity was “Non-Toxic”.

Q: And the Activity (MDA-MB-231)?
A: Its Activity is “inactive”.

Q: `CC#CCOc1ccc2cc(C(O)(c3ccc(Br)cc3)c3cccnc3)oc2c1` (centres undefined) was tested. Which Ratio IC50 (Homo sapiens [1]) did it give?
A: The Ratio IC50 was 30100.

Q: And the Ratio IC50 (Homo sapiens [2])?
A: The Ratio IC50 was 30100.

Q: And the Activity (MCF7)?
A: Its Activity is “inactive”.

Q: And the Activity (MCF-10A)?
A: The Activity was “Non-Toxic”.

Q: And the Activity (MDA-MB-231)?
A: Its Activity is “inactive”.
